Laboratory results from ChEMBL document CHEMBL1133510, “Synthesis and evaluation of novel steroidal oxime inhibitors of P450 17 (17 alpha-hydroxylase/C17-20-lyase) and 5 alpha-reductase types 1 and 2” (J Med Chem, 2000).

Legend:
[1] = molecular target: T1, 3-oxo-5-alpha-steroid 4-dehydrogenase 1 (Homo sapiens, UniProt P18405); assay: Evaluated for the inhibitory activity against human steroid 5-alpha-reductase type I in human DU-145 cell assay at 5 nM of androstenedione; assay type: cell-based
T1 sequence (P18405 whole entry): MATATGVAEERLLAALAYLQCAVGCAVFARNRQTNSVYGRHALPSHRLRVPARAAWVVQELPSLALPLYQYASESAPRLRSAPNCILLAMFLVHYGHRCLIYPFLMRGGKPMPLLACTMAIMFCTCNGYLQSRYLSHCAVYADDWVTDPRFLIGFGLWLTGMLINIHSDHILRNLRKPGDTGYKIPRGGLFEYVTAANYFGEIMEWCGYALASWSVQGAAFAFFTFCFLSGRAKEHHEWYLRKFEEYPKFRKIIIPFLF
How it was run: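 Whole human DU-145 cells as source of type 1 enzyme, incubated with radiolabeled androstenedione at 5 nM; HPLC separation of product. IC50 = inhibitor concentration giving 50% inhibition; mean of at least two experiments.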

[2] = molecular target: T2, Steroid 17-alpha-hydroxylase/17,20 lyase (Rattus norvegicus, UniProt P11715); assay: Evaluated for the inhibitory activity towards Cytochrome P450 17 rat enzyme using testicular microsome at 25 uM of substrate (progesterone); design: species or system Testis
T2 sequence (P11715 whole entry): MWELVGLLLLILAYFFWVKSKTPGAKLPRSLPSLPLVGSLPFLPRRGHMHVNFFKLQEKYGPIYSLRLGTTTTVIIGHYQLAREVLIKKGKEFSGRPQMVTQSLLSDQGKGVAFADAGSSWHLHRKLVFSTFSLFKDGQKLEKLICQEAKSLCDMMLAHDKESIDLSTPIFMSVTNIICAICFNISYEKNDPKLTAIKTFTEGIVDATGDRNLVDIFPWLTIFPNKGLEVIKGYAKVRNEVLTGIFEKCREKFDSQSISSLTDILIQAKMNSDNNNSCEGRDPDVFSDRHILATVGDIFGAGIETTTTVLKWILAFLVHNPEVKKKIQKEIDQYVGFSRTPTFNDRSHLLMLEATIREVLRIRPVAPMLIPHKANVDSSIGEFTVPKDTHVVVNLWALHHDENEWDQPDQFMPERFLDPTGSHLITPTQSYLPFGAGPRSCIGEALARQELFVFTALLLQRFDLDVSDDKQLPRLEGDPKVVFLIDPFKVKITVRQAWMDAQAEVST
How it was run: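 Testicular microsomes (human for human enzyme, rat for rat enzyme) incubated with progesterone substrate at 25 µM; product measured by RP-HPLC with UV detection. IC50 = concentration giving 50% inhibition, mean of at least two experiments.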

[3] = molecular target: T1, 3-oxo-5-alpha-steroid 4-dehydrogenase 1; assay: Inhibition of Human steroid 5-alpha-reductase type I expressed in HEK293 cells; assay type: cell-based
How it was run: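 Human 5α-reductase type 1 cDNA (plasmid pRcCMV-I) stably transfected into HEK293 cells, clones chosen under G418. 300 000 cells/well attached overnight at 37 °C, then fresh DMEM/10% FCS containing 5 nM [3H]androstenedione plus inhibitor (1% DMSO) for 30 min. Supernatant extracted with ether, product measured by HPLC. IC50 taken as mean of at least three experiments.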

[4] = molecular target: T3, 3-oxo-5-alpha-steroid 4-dehydrogenase 2 (Homo sapiens, UniProt P31213); assay: Evaluated for the inhibitory activity against human steroid 5-alpha-reductase type 2 from human BPH tissue at 210 nM of testosterone
T3 sequence (P31213 whole entry): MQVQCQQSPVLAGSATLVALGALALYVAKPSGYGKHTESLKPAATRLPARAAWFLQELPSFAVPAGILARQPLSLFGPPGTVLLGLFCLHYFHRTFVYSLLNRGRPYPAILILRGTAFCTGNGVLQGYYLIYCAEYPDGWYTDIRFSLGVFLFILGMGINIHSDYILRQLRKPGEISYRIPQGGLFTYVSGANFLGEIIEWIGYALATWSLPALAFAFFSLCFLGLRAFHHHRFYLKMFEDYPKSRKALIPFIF
How it was run: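 Enzyme from prostate homogenate of BPH patients, assayed at pH 5.5 with radiolabeled testosterone at 210 nM; product separated by HPLC. IC50 taken as inhibitor concentration giving 50% inhibition; mean of at least two experiments.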

[5] = molecular target: T3, 3-oxo-5-alpha-steroid 4-dehydrogenase 2; assay: Inhibition of Human steroid 5-alpha-reductase type II expressed in HEK293 cells; assay type: cell-based
How it was run: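 Stably transfected HEK293 clones expressing full-length human type 1 or type 2 cDNA; 300 000 cells per well attached overnight at 37 °C. Fresh DMEM/10% FCS with 5 nM [3H]androstenedione and inhibitor added, final DMSO 1%. Incubated 30 min (type 1) or 13 min (type 2); supernatant ether-extracted and analysed by HPLC. Mean of at least three experiments.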

[6] = molecular target: T4, Steroid 17-alpha-hydroxylase/17,20 lyase (Homo sapiens, UniProt P05093); assay: Evaluated for the inhibitory activity towards Cytochrome P450 17 human enzyme using testicular microsome at 25 uM of substrate (progesterone); design: species or system Testis
T4 sequence (P05093 whole entry): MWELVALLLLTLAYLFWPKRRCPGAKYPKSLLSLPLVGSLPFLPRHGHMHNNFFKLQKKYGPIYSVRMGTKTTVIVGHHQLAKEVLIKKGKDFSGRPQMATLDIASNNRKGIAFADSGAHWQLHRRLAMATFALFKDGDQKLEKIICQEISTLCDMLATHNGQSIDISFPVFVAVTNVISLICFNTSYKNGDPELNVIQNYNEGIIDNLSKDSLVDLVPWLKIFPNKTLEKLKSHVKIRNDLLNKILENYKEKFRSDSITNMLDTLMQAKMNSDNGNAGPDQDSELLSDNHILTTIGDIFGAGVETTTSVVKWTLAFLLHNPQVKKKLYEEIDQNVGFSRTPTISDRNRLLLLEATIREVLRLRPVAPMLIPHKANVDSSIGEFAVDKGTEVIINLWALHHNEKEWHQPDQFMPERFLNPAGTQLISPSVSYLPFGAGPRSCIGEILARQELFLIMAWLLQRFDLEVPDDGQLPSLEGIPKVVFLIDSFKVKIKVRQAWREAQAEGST

[7] = molecular target: T4, Steroid 17-alpha-hydroxylase/17,20 lyase; assay: Inhibition of Human P450 17 and NADPH-P450 reductase co-expressed in Escherichia coli with 25 uM progesterone
[8] = molecular target: T2, Steroid 17-alpha-hydroxylase/17,20 lyase; assay: Inhibition of Cytochrome P450 17 from rat testicular microsome at 25 uM progesterone; No inhibition
[9] = molecular target: T4, Steroid 17-alpha-hydroxylase/17,20 lyase; assay: Inhibition of Cytochrome P450 17 of human testicular microsome at 25 uM progesterone; No inhibition

Structure (SMILES) | IC50 [1] [nM] | IC50 [2] [µM] | IC50 [3] [nM] | IC50 [4] [nM] | IC50 [5] [nM] | IC50 [6] [nM] | IC50 [7] [nM] | IC50 [8] | IC50 [9]
CC12CCC(=O)C=C1CCC1C2CCC2(C)C(C/C=N/O)CCC12 (configuration not stated) | 1950 | 0.3 | 2440 | 300 | 890 |  |  |  | 
C/C(CC1CCC2C3CCC4=CC(=O)CCC4(C)C3CCC12C)=N\O (configuration not stated) | 900 | 3.6 |  | 470 |  | > 2500 |  |  | 
C/C(=N/O)C1CC=C2C3CC=C4CC(O)CCC4(C)C3CCC21C (configuration not stated) |  | > 125 |  |  |  | > 2500 |  |  | 
CC12CCC(O)CC1=CCC1C2CCC2(C)/C(=C/C=N/O)CCC12 (configuration not stated) |  | > 125 |  |  |  | > 2500 |  |  | 
C/C(=N/O)[C@H]1CC=C2[C@@H]3CC=C4C[C@@H](O)CC[C@]4(C)[C@H]3CC[C@@]21C |  | 125 |  |  |  | 200 | 420 |  | 
C/C(CC1CCC2C3CC=C4CC(O)CCC4(C)C3CCC12C)=N\O (configuration not stated) |  | 9.8 |  |  |  | 1180 |  |  | 
C/C(CC1CCC2C3CC(=O)C4=CC(=O)CCC4(C)C3CCC12C)=N\O (configuration not stated) | 900 |  | 2900 | 430 | 860 |  |  | Not Active | Not Active
C[C@]12CC[C@H](O)C=C1CC[C@H]1C3CC/C(=C/C=N\O)[C@@]3(C)CC[C@@H]12 (some centres not stated) |  | 0.14 |  | 430 |  | 180 |  |  | 
C/C(=N/O)C1=CCC2[C@@H]3CC=C4C[C@@H](O)CC[C@]4(C)[C@H]3CC[C@]12C (some centres not stated) |  | > 125 |  |  |  | 170 | 520 |  | 
C/C(=N/O)[C@@]1(O)CCC2C3CC=C4CC(O)CCC4(C)C3CCC21C (some centres not stated) |  |  |  |  |  |  |  | Not Active | Not Active
